The source made the active and inactive calls. The rule behind the calls is not given here.
Experiments:
[1] = Half life in male CD1 mouse at 10 mg/kg, IP measured upto 24 hrs by LC-MS/MS-39 analysis; assay type: ADME, organism-based; conditions: in vivo
Outline: (§1)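 Male CD1 mice, n=3, one 10 mg/kg intraperitoneal dose. Blood sampled at 0, 0.25, 0.5, 1, 2, 4, 6, 8 and 24 h. Kept on wet ice and spun to plasma (2000 g, 5 min, 4 °C) within 15 min, stored at about −70 °C. Protein precipitation with acetonitrile, then LC-MS/MS. Values are mean ± SD of three mice.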

[2] = molecular target: von Hippel-Lindau disease tumor suppressor/Cyclin-dependent kinase 6 (Homo sapiens) (UniProt Q00534+P40337); test: PROTAC activity at CDK6/VHL in human Jurkat cells assessed as degradation of CDK7 measured at 10 to 500 nM after 6 hrs incubation by Western blotting analysis; assay type: cell-based; conditions: dose 10-500 nM
[3] = molecular target: T1, von Hippel-Lindau disease tumor suppressor/Cyclin-dependent kinase 7 (Homo sapiens) (UniProt P50613+P40337); test: PROTAC activity at CDK7/VHL in human Jurkat cells assessed as degradation of Cyclin H measured at 0.1 to 5 uM after 6 hrs incubation by Western blotting analysis; assay type: cell-based; conditions: dose 0.1-5 µM
Outline: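 Jurkat and OVCAR3 cells treated 6 h across a concentration series. Blots probed for CDK7, MAT1 (1:1000) and Cyclin H (1:1000) overnight at 4 °C, with β-actin control and IRDye secondaries.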

[4] = AUClast in male CD1 mouse at 10 mg/kg, IP measured upto 24 hrs by LC-MS/MS-39 analysis; assay type: ADME, organism-based; conditions: in vivo; outline: as §1
[5] = Cmax in male CD1 mouse at 3 mg/kg, IV measured upto 24 hrs by LC-MS/MS-39 analysis; assay type: ADME, organism-based; conditions: in vivo
Outline: (§2)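 Three male CD1 mice given a single 3 mg/kg intravenous dose. Plasma prepared on ice by centrifugation (2000 g, 5 min, 4 °C) within 15 min, held at about −70 °C. Acetonitrile precipitation, then LC-MS/MS quantitation. Mean ± SD, n=3.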

[6] = molecular target: von Hippel-Lindau disease tumor suppressor/Cyclin-dependent kinase 1 (Homo sapiens) (UniProt P06493+P40337); test: PROTAC activity at CDK1/VHL in human Jurkat cells assessed as degradation of CDK7 measured at 10 to 500 nM after 6 hrs incubation by Western blotting analysis; assay type: cell-based; conditions: dose 10-500 nM
[7] = Tmax in male CD1 mouse at 3 mg/kg, IV measured upto 24 hrs by LC-MS/MS-39 analysis; assay type: ADME, organism-based; conditions: in vivo; outline: as §2
[8] = molecular target: T1, von Hippel-Lindau disease tumor suppressor/Cyclin-dependent kinase 7 (Homo sapiens); test: PROTAC activity at CDK7/VHL in human Jurkat cells assessed as degradation of CDK7 at 0.1 uM by immunoblot analysis; assay type: cell-based; conditions: time 0.5-24 hrs, TDE = time-dependent effect
Outline: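 Jurkat time course at 0.1 μM, lysates taken at set time points from 0.5 up to 24 h. CDK7 immunoblotted after RIPA lysis, SDS-PAGE and near-infrared detection with β-actin loading control.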

[9] = molecular target: T1, von Hippel-Lindau disease tumor suppressor/Cyclin-dependent kinase 7 (Homo sapiens); test: PROTAC activity at CDK7/VHL in human Jurkat cells assessed as degradation of CDK7 at 1 uM measured after 16 hrs incubation by immunoblot analysis relative to control; assay type: cell-based
Outline: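 Jurkat cells given VHL-recruiting compounds at 0.1 or 1 μM for 16 h. RIPA lysis, BCA normalization, 4–20% SDS-PAGE, nitrocellulose transfer. CDK7 (1:1000) and β-actin probed overnight at 4 °C, IRDye secondaries, Odyssey detection. Quantified against control, mean ± SEM from three independent biological replicates.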

[10] = molecular target: T1, von Hippel-Lindau disease tumor suppressor/Cyclin-dependent kinase 7 (Homo sapiens); test: PROTAC activity at CDK7/VHL in human Jurkat cells assessed as degradation of CDK7 in presence of 1 uM MLN-4924 at 0.1 uM measured after 6 hrs incubation by immunoblot analysis; assay type: cell-based
Outline: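 Jurkat cells pretreated 2 h with MG132, MLN-4924, YKL-5–167 or a VHL ligand, then given degrader for 6 h. CDK7 immunoblotted: RIPA lysis, SDS-PAGE, anti-CDK7 1:1000, IRDye secondaries.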

[11] = molecular target: von Hippel-Lindau disease tumor suppressor/Cyclin-dependent kinase 8 (Homo sapiens) (UniProt P49336+P40337); test: PROTAC activity at CDK8/VHL in human Jurkat cells assessed as degradation of CDK7 measured at 10 to 500 nM after 6 hrs incubation by Western blotting analysis; assay type: cell-based; conditions: dose 10-500 nM
A549 = test: Antiproliferative activity against human A549 cells assessed as cell viability measured after 72 hrs by CellTiter-Glo assay; assay type: functional, cell-based; conditions: A549, 72 h
Outline: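 Cells grown in RPMI 1640 with 10% heat-inactivated FBS and penicillin/streptomycin at 37 °C, 5% CO2, mycoplasma-negative. Seeded at 10^4/ml. Compounds dispensed digitally from 10 mM or 1 mM DMSO stocks, DMSO equalized, triplicate wells. After 72 h, CellTiter-Glo added for 10–15 min at room temperature and luminescence read.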

[12] = Observed volume of distribution at steady state in male CD1 mouse at 3 mg/kg, IV measured upto 24 hrs by LC-MS/MS-39 analysis; assay type: ADME, organism-based; conditions: in vivo, read-out: Vdss; outline: as §2
[13] = AUClast in male CD1 mouse at 3 mg/kg, IV measured upto 24 hrs by LC-MS/MS-39 analysis; assay type: ADME, organism-based; conditions: in vivo; outline: as §2
[14] = Cmax in male CD1 mouse at 10 mg/kg, IP measured upto 24 hrs by LC-MS/MS-39 analysis; assay type: ADME, organism-based; conditions: in vivo; outline: as §1
[15] = molecular target: von Hippel-Lindau disease tumor suppressor/Cyclin-dependent kinase 9 (Homo sapiens) (UniProt P50750+P40337); test: PROTAC activity at CDK9/VHL in human Jurkat cells assessed as degradation of CDK7 measured at 10 to 500 nM after 6 hrs incubation by Western blotting analysis; assay type: cell-based; conditions: dose 10-500 nM
[16] = molecular target: T1, von Hippel-Lindau disease tumor suppressor/Cyclin-dependent kinase 7 (Homo sapiens); test: PROTAC activity at CDK7/VHL in human SU-DHL-5 cells assessed as degradation of CDK7 at 0.1 to 5 uM measured after 6 hrs incubation by immunoblot analysis; assay type: cell-based; conditions: dose 0.1-5 µM
[17] = molecular target: Cyclin-dependent kinase 7 (Homo sapiens) (UniProt P50613); test: Induction of degradation of CDK7 in human […]-knockout Jurkat cells at 0.01 to 1 uM measured after 6 hrs incubation by immunoblot analysis; assay type: cell-based; conditions: dose 0.01-1 µM
Outline: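 Parental and VHL-knockout Jurkat cells treated with degrader for 6 h, then CDK7 western blot (RIPA lysis, 4–20% SDS-PAGE, β-actin control, infrared detection).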

[18] = molecular target: von Hippel-Lindau disease tumor suppressor/LON peptidase N-terminal domain and RING finger protein 2 (Homo sapiens) (UniProt P40337+Q1L5Z9); test: PROTAC activity at LONRF2/VHL in human Jurkat cells assessed as degradation of LONRF2 measured at 0.1 to 5 uM after 6 hrs incubation by Western blotting analysis; assay type: cell-based; conditions: dose 0.1-5 µM
von Hippel-Lindau disease tumor suppressor/LON peptidase N-terminal domain and RING finger protein 2 (Homo sapiens), sequence (P40337 whole entry, looked up, the tested form may be a part): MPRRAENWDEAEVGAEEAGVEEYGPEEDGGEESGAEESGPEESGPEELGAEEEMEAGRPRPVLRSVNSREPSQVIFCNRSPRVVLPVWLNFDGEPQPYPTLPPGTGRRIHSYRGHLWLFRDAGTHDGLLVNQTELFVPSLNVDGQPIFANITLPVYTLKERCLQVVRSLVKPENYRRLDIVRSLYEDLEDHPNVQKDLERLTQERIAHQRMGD
von Hippel-Lindau disease tumor suppressor/LON peptidase N-terminal domain and RING finger protein 2 (Homo sapiens), sequence (Q1L5Z9 whole entry, looked up, the tested form may be a part): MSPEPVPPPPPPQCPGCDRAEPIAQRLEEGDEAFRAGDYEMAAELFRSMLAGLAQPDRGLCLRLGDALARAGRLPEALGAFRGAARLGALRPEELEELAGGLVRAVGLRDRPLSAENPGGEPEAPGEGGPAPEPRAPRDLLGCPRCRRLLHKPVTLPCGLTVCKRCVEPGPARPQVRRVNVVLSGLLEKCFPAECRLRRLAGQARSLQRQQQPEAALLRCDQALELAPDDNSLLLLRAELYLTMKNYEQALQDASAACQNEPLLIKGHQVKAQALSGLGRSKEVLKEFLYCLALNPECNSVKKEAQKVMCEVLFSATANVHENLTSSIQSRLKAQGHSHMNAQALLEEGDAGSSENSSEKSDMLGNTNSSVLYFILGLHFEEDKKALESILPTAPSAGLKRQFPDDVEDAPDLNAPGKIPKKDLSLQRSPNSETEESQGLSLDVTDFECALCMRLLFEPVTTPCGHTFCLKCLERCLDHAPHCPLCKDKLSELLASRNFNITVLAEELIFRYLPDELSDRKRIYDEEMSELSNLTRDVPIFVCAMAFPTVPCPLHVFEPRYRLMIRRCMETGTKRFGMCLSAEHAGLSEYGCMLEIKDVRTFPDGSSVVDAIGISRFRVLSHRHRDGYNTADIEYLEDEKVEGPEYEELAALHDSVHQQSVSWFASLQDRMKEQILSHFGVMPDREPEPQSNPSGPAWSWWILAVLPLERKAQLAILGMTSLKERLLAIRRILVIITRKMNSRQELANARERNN

T1 sequence (P40337 whole entry, looked up): as the sequence (P40337 whole entry, looked up, the tested form may be a part) above
T1 sequence (P50613 whole entry, looked up): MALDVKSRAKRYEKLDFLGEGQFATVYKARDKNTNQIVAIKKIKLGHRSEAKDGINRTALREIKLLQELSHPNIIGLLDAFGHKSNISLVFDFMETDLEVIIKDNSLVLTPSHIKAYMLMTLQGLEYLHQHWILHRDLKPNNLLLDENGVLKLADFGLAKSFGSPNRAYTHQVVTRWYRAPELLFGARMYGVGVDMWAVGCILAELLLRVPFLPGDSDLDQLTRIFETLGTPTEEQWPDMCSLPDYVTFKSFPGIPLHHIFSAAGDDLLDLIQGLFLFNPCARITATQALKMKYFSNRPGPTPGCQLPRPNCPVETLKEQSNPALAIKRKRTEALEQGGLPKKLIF
von Hippel-Lindau disease tumor suppressor/Cyclin-dependent kinase 8 (Homo sapiens), sequence (P40337 whole entry, looked up): as the sequence (P40337 whole entry, looked up, the tested form may be a part) above
von Hippel-Lindau disease tumor suppressor/Cyclin-dependent kinase 8 (Homo sapiens), sequence (P49336 whole entry, looked up): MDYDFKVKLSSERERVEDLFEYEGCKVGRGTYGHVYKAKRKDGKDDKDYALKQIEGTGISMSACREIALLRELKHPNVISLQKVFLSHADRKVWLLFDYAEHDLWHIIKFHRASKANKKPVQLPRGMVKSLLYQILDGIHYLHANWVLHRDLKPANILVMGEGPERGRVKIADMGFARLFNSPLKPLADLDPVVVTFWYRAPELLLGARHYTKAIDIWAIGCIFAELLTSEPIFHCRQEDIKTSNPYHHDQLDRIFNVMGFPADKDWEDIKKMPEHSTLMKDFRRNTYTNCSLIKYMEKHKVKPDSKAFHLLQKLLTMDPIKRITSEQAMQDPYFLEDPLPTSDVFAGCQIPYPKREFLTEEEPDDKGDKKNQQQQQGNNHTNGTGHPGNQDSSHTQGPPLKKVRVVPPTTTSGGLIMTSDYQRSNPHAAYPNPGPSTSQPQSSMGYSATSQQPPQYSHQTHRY
von Hippel-Lindau disease tumor suppressor/Cyclin-dependent kinase 9 (Homo sapiens), sequence (P40337 whole entry, looked up): as the sequence (P40337 whole entry, looked up, the tested form may be a part) above
von Hippel-Lindau disease tumor suppressor/Cyclin-dependent kinase 9 (Homo sapiens), sequence (P50750 whole entry, looked up): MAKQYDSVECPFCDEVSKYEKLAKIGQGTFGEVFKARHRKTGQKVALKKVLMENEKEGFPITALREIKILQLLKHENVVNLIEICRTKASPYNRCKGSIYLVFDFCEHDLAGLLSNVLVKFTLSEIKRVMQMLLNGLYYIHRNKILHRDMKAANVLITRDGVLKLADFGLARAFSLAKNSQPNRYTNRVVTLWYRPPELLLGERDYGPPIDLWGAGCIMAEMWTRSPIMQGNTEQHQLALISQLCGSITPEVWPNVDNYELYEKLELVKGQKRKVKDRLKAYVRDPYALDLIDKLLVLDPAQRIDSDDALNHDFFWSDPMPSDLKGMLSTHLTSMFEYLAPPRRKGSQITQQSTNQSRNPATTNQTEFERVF
von Hippel-Lindau disease tumor suppressor/Cyclin-dependent kinase 6 (Homo sapiens), sequence (P40337 whole entry, looked up): as the sequence (P40337 whole entry, looked up, the tested form may be a part) above
von Hippel-Lindau disease tumor suppressor/Cyclin-dependent kinase 6 (Homo sapiens), sequence (Q00534 whole entry, looked up): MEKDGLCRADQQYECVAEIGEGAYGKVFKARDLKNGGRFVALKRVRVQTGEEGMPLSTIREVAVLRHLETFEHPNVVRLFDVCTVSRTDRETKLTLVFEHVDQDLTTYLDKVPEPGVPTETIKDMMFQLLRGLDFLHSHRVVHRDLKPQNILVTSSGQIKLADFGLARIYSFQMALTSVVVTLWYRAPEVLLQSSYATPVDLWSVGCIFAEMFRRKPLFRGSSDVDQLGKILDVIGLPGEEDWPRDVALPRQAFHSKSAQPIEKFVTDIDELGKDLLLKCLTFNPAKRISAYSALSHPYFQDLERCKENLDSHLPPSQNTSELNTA
Cyclin-dependent kinase 7 (Homo sapiens), sequence (P50613 whole entry): as the sequence (P50613 whole entry, looked up) above
von Hippel-Lindau disease tumor suppressor/Cyclin-dependent kinase 1 (Homo sapiens), sequence (P06493 whole entry, looked up): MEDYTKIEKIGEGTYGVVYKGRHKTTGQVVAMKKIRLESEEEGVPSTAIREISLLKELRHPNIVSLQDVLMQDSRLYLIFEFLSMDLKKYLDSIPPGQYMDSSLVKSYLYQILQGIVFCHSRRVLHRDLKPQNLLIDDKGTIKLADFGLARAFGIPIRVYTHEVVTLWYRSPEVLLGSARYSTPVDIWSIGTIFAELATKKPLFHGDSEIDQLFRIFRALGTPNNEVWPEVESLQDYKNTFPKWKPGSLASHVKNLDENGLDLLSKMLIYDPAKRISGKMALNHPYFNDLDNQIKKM
von Hippel-Lindau disease tumor suppressor/Cyclin-dependent kinase 1 (Homo sapiens), sequence (P40337 whole entry, looked up): as the sequence (P40337 whole entry, looked up, the tested form may be a part) above

Cc1ncsc1-c1ccc([C@H](C)NC(=O)[C@@H]2C[C@@H](O)CN2C(=O)[C@@H](NC(=O)CCCC#Cc2ccc(C(=O)Nc3n[nH]c4c3CN(C(=O)N[C@H](CN(C)C)c3ccccc3)C4(C)C)cc2)C(C)(C)C)cc1
t1/2 [1]: 169 min | Activity [2]: inactive | Activity [3]: Active | AUClast [4]: 19.4 µM·h | Cmax [5]: 17.1 µM | Activity [6]: inactive | Tmax [7]: 4.98 min | Activity [8]: Tde | Activity [9]: 95% | Activity [10]: inactive | Activity [11]: inactive | IC50 (A549): 332 nM | Vd [12]: 0.345 L/kg | AUClast [13]: 6.12 µM·h | Cmax [14]: 3.39 µM | Activity [15]: inactive | Activity [16]: Dose-Dependent Effect | Activity [17]: inactive | Activity [18]: inactive

Reference: ChEMBL document CHEMBL5608193, “Discovery of bivalent small molecule degraders of cyclin-dependent kinase 7 (CDK7)” (Eur J Med Chem, 2024)
